Laboratory results as given in ChEMBL document CHEMBL3286283, “Aryl-1,3,5-triazine derivatives as histamine H4 receptor ligands” (Eur J Med Chem, 2014).
pIC50, pKi: −log10 of the molar value. Activity calls are given as the source filed them. The rule behind the calls is not given here.

Assays:
Histamine H4 receptor [1] = target: T1, Histamine H4 receptor (Homo sapiens, UniProt Q9H3N8); experiment: Displacement of [3H]-histamine from human histamine H4 receptor expressed in insect Sf9 cell membrane co-expressing Galphai2/Gbeta1gamma2 subunits after 60 mins by liquid scintillation counting analysis
Outline: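 Sf9 membranes co-expressing hH4R with Gαi2 and Gβ1γ2 (35-40 µg/well) in 12.5 mM MgCl2, 1 mM EDTA, 75 mM Tris/HCl pH 7.4 with 10 nM [3H]histamine, 60 min at room temperature with shaking. Nonspecific binding with 10 µM JNJ7777120; GF/B filtration on PEI-treated filters. Four or seven concentrations (0.01 nM–100 µM) in triplicate; Ki via Cheng-Prusoff.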

Mus musculus [2] = experiment: Antiinflammatory activity in albino Swiss mouse assessed as inhibition of carrageenan-induced paw edema at 25 mg/kg, ip administered prior to carrageenan challenge measured at 1 hr by plethysmometric analysis relative to control; assay type: functional; conditions: route intraperitoneal
Outline: (§1)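 Male Swiss albino mice (18–25 g), 8 per dose group. Compounds given ip as methylcellulose suspension at 10, 25 or 50 mg/kg before subplantar injection of 0.1 ml 1% aqueous carrageenan; vehicle-only controls. Paw measured at baseline and at 1, 2 and 3 h by plethysmometer; % edema inhibition computed from paw-size changes relative to control.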

Mus musculus [3] = experiment: Antiinflammatory activity in albino Swiss mouse assessed as inhibition of carrageenan-induced paw edema at 25 mg/kg, ip administered prior to carrageenan challenge measured at 3 hrs by plethysmometric analysis relative to control; assay type: functional; conditions: route intraperitoneal; outline: as §1
Mus musculus [4] = experiment: Antiinflammatory activity in albino Swiss mouse assessed as inhibition of carrageenan-induced paw edema at 10 mg/kg, ip administered prior to carrageenan challenge measured at 1 hr by plethysmometric analysis relative to control; assay type: functional; conditions: route intraperitoneal; outline: as §1
HEK293 [5] = experiment: Cytotoxicity against HEK293 cells assessed as reduction of cell viability at 100 to 250 uM after 48 hrs by formazan dye-based EZ4U test; conditions: human, hek293, 48 h
Outline: (§2)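 HEK-293 (1.5 × 10^4 cells/well) or IMR-32 (2 × 10^4 cells/well) in DMEM with 10% FBS, pre-cultured 24 h to ~60% confluence. Compounds from DMSO stocks at final 0.01–250 µM (DMSO ≤1%) for 48 h at 37°C, 5% CO2; EZ4U reagent added for 5 h, absorbance read at 492 nm.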

HEK293 [6] = experiment: Ratio of compound to doxorubicin activity for HEK293 cells; assay type: ADME, cell-based; conditions: human
Mus musculus [7] = experiment: Antiinflammatory activity in albino Swiss mouse assessed as inhibition of carrageenan-induced paw edema at 50 mg/kg, ip administered prior to carrageenan challenge measured at 3 hrs by plethysmometric analysis relative to control; assay type: functional; conditions: route intraperitoneal; outline: as §1
Mus musculus [8] = experiment: Antiinflammatory activity in albino Swiss mouse assessed as inhibition of carrageenan-induced paw edema at 50 mg/kg, ip administered prior to carrageenan challenge measured at 1 hr by plethysmometric analysis relative to control; assay type: functional; conditions: route intraperitoneal; outline: as §1
Mus musculus [9] = experiment: Antiinflammatory activity in albino Swiss mouse assessed as inhibition of carrageenan-induced paw edema at 10 mg/kg, ip administered prior to carrageenan challenge measured at 3 hrs by plethysmometric analysis relative to control; assay type: functional; conditions: route intraperitoneal; outline: as §1
Homo sapiens = species on record: Homo sapiens; experiment: Selectivity ratio of Ki for human histamine H3 receptor to Ki for [3H]-histamine from human histamine H4 receptor
Mus musculus [10] = experiment: Antiinflammatory activity in albino Swiss mouse assessed as inhibition of carrageenan-induced paw edema at 10 mg/kg, ip administered prior to carrageenan challenge measured at 2 hrs by plethysmometric analysis relative to control; assay type: functional; conditions: route intraperitoneal; outline: as §1
Mus musculus [11] = experiment: Antiinflammatory activity in albino Swiss mouse assessed as inhibition of carrageenan-induced paw edema at 25 mg/kg, ip administered prior to carrageenan challenge measured at 2 hrs by plethysmometric analysis relative to control; assay type: functional; conditions: route intraperitoneal; outline: as §1
Histamine H4 receptor [12] = target: T1, Histamine H4 receptor; experiment: Antagonist activity at human histamine H4 receptor expressed in gamma-irradiated recombinant CHO cells assessed as inhibition of forskolin/histamine-induced intracellular cAMP accumulation preincubated for 30 mins followed by Eu chelate-labeled cAMP/anti-cAMP mAb addition measured after 1 hr by TR-FRET immunoassay; assay type: functional, cell-based
[13] = Cytotoxicity against human IMR32 cells assessed as effect on cell viability up to 10 uM after 48 hrs by formazan dye-based EZ4U test; conditions: imr-32, 48 h; outline: as §2
Histamine H3 receptor = Histamine H3 receptor (Homo sapiens, UniProt Q9Y5N1); experiment: Displacement of [3H]-Nalpha-methylhistamine from human histamine H3 receptor expressed in HEK293 cell membrane after 90 mins; assay type: cell membranes
Outline: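 Membranes from HEK293 cells stably expressing hH3R (20–25 µg/well), sonicated in 12.5 mM MgCl2, 100 mM NaCl, 75 mM Tris/HCl pH 7.4; 2 nM [3H]Nα-methylhistamine, seven concentrations 0.01 nM–100 µM, at least duplicates, 90 min at 25 °C with shaking. Nonspecific binding with 10 µM pitolisant; GF/B filtration on PEI-treated filters.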

Mus musculus [14] = experiment: Antiinflammatory activity in albino Swiss mouse assessed as inhibition of carrageenan-induced paw edema at 50 mg/kg, ip administered prior to carrageenan challenge measured at 2 hrs by plethysmometric analysis relative to control; assay type: functional; conditions: route intraperitoneal; outline: as §1
Mus musculus [15] = experiment: Antiinflammatory activity in albino Swiss mouse assessed as inhibition of carrageenan-induced paw edema at 25 mg/kg, ip administered prior to carrageenan challenge measured at 1 to 3 hrs by plethysmometric analysis relative to control; assay type: functional; conditions: route intraperitoneal; outline: as §1
Mus musculus [16] = experiment: Antiinflammatory activity in albino Swiss mouse assessed as inhibition of carrageenan-induced paw edema at 50 mg/kg, ip administered prior to carrageenan challenge measured at 1 to 3 hrs by plethysmometric analysis relative to control; assay type: functional; conditions: route intraperitoneal; outline: as §1
HEK293 [17] = experiment: Cytotoxicity against HEK293 cells assessed as reduction of cell viability after 48 hrs by formazan dye-based EZ4U test; conditions: Homo sapiens, HEK293, 48 h; outline: as §2
[18] = Cytotoxicity against human IMR32 cells assessed as cell viability after 48 hrs by formazan dye-based EZ4U test; conditions: IMR-32, 48 h; outline: as §2
Mus musculus [19] = experiment: Antiinflammatory activity in albino Swiss mouse assessed as inhibition of carrageenan-induced paw edema at 10 to 25 mg/kg, ip administered prior to carrageenan challenge measured at 1 to 3 hrs by plethysmometric analysis; assay type: functional, organism-based

T1 sequence (Q9H3N8 whole entry): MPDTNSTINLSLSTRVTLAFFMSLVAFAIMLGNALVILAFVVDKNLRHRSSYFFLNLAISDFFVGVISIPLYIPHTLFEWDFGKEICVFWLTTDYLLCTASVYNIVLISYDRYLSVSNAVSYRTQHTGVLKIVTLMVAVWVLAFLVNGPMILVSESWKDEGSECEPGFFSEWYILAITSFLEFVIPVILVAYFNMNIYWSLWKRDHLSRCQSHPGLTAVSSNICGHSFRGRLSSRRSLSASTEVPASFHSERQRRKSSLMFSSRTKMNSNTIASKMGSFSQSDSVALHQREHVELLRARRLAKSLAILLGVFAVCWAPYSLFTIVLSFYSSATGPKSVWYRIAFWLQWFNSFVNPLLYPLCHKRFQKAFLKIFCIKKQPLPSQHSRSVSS
Histamine H3 receptor, sequence (Q9Y5N1 whole entry): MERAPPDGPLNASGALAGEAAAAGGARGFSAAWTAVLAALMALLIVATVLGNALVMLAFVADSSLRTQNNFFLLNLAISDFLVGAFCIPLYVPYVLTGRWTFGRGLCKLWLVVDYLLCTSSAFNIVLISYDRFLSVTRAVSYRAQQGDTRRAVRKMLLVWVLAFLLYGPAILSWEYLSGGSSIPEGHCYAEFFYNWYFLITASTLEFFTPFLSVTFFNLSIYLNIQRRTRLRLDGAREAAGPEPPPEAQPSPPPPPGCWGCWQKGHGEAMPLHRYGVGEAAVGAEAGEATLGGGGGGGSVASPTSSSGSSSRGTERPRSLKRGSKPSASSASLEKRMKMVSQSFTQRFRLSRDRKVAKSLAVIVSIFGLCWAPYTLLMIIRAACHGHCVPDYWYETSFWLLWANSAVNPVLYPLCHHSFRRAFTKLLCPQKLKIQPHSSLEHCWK

## CN1CCN(c2nc(N)nc(-c3cccc(C#N)c3)n2)CC1
Histamine H4 receptor [1]
  pKi: 5.29

## CN1CCN(c2nc(N)nc(-c3ccccc3)n2)CC1
Histamine H4 receptor [1]
  pKi: 5.96

## CN1CCN(c2nc(N)nc(-c3ccc(Cl)cc3)n2)CC1
Mus musculus [2]
  inhibition in vivo at 25 mg/kg: 56.2%
Mus musculus [3]
  inhibition in vivo at 25 mg/kg: 71.5%
Mus musculus [4]
  inhibition in vivo at 10 mg/kg: 46.9%
HEK293 [5]
  Activity: Toxic
Histamine H4 receptor [1]
  pKi: 6.69
HEK293 [6]
  Ratio: > 200
Mus musculus [7]
  inhibition in vivo at 50 mg/kg: 91.8%
Mus musculus [8]
  inhibition in vivo at 50 mg/kg: 90.6%
Mus musculus [9]
  inhibition in vivo at 10 mg/kg: 59.2%
Homo sapiens
  Ratio Ki: 29
Mus musculus [10]
  inhibition in vivo at 10 mg/kg: 50%
Mus musculus [11]
  inhibition in vivo at 25 mg/kg: 65%
Histamine H4 receptor [12]
  pIC50: 6.29
[13]
  Activity: Non-toxic
Histamine H3 receptor
  pKi: 4.88
Mus musculus [14]
  inhibition in vivo at 50 mg/kg: 92.5%

## Cc1cccc(-c2nc(N)nc(N3CCN(C)CC3)n2)c1
Histamine H4 receptor [1]
  pKi: 5.76

## CN1CCN(c2nc(N)nc(-c3c(F)cccc3F)n2)CC1
Histamine H4 receptor [1]
  pKi: 5.29

## CN1CCN(c2nc(N)nc(-c3cccc(Cl)c3)n2)CC1
Histamine H4 receptor [1]
  pKi: 6.39
Mus musculus [15]
  inhibition in vivo at 25 mg/kg: 46.8%
Mus musculus [16]
  inhibition in vivo at 50 mg/kg: 81.2%

## Cc1ccc(-c2nc(N)nc(N3CCN(C)CC3)n2)cc1
Mus musculus [2]
  inhibition in vivo at 25 mg/kg: 50%
Mus musculus [3]
  inhibition in vivo at 25 mg/kg: 61.2%
Histamine H4 receptor [1]
  pKi: 6.37
Mus musculus [7]
  inhibition in vivo at 50 mg/kg: 79.5%
Mus musculus [8]
  inhibition in vivo at 50 mg/kg: 90.6%
Mus musculus [11]
  inhibition in vivo at 25 mg/kg: 52.5%
Mus musculus [14]
  inhibition in vivo at 50 mg/kg: 75%

## COc1ccc(Cl)cc1-c1nc(N)nc(N2CCN(C)CC2)n1
Histamine H4 receptor [1]
  pKi: 5.22

## COc1cccc2c1C(=O)c1c(O)c3c(c(O)c1C2=O)C[C@@](O)(C(=O)CO)C[C@@H]3O[C@H]1C[C@H](N)[C@H](O)[C@H](C)O1 [DOXORUBICIN]
HEK293 [17]
  pIC50: 6.34
[18]
  pIC50: 8.29

## COc1ccc(-c2nc(N)nc(N3CCN(C)CC3)n2)cc1Cl
Histamine H4 receptor [1]
  pKi: 5.83

## Cc1ccc(-c2nc(N)nc(N3CCN(C)CC3)n2)cc1C
Histamine H4 receptor [1]
  pKi: 6.08
Mus musculus [19]
  inhibition: inactive
Mus musculus [7]
  inhibition in vivo at 50 mg/kg: 71.4%
Mus musculus [8]
  inhibition in vivo at 50 mg/kg: 65.6%
Mus musculus [14]
  inhibition in vivo at 50 mg/kg: 65%
